In the library only some 4.1% were active in any assay of this set; here they are far more common.
MEKK2 WT-MEK5 = modulators of MEK5 binding to wildtype MEKK2, primary screen, biochemical, multiplex bead flow cytometry, Alexa488-MEK5 | Mitogen-activated protein kinase kinase kinase 2 (Homo sapiens), Q9Y2U5 | Alexa488-MEK5 binding to MEKK2 WT; actives lie on both sides | binding response (% of control), % at 10 µM | 290,000 compounds, 1.1% hits; in the data active = binding response below about 67% or above about 130%; inconclusive = no clear call, values can overlap the other calls; inactive = in between
T cruzi inh = inhibitors of intracellular T. cruzi growth, primary screen, luminescence, NIH3T3 host cells; T. cruzi beta-gal in NIH3T3, 90 h; inhibition, % (no concentration beside the values); 300,000 compounds, 1.4% hits; AID 1885, 2009;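 active = mean inhibition across valid replicates above about 55%, limit read from the data; inconclusive = mean below that limit but half or more replicates reach it; inactive = mean below it, under half of replicates reach it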;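 also: signal also drops with host cell toxicity which is not excluded here; 0% = plate median of DMSO wells and 100% = zero luminescence signal; higher percent means less beta-gal luminescence so fewer parasites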
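System – NIH/3T3 host cells with β-galactosidase reporter T. cruzi · Doses – single 50 nL compound addition per well in DMSO · Reagent – 5000 T. cruzi trypomastigotes/well · Medium – Low-serum DMEM with 2% FBS · Timing – ≥90 h infection period, 3 h prior cell attachment · Evaluation – parasite load inhibition, % · Technique – GalScreen luminescence, 60 min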
DNA FID counter = compounds displacing fluorescent DNA intercalator, primary screen, artefact control for HCV NS3 helicase inhibitor project, biochemical, FID fluorescence; 290,000 compounds, 0.17% hits; inhibition, % at 7.9 µM; DNA fluorescent intercalator displacement; in the data active = inhibition above about 37%;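 also: 0% = vehicle and 100% = reference compound; higher means more ethidium bromide displaced from hairpin DNA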
MEKK2 mut-MEK5 = MEK5 binding signal on mutant MEKK2 PB1, primary screen, biochemical, multiplex bead flow cytometry, Alexa488-MEK5. Alexa488-MEK5 binding to MEKK2 mutant. percent response, % at 10 µM. 290,000 compounds, 0.35% hits. AID 1530, 2009; in the data active = percent response above about 24%, passing the limit was not always enough
NS3 helicase inh = inhibitors of HCV NS3 helicase, primary screen, biochemical, Cy5 molecular beacon fluorescence | Hepatitis C virus NS3 helicase | NS3 helicase DNA unwinding | inhibition, % at 10.9 µM | 290,000 compounds, 0.56% hits | AID 1800, 2009;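 active = inhibition above the mean of all tested compounds plus 3 SD, set per campaign, cut at about 35% in these data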;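 also: 0% = DMSO wells and 100% = thioflavine S control wells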
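Measured by: Cy5 fluorescence, 0 and 60 min reads / Assay system: NS3 helicase fragment of HCV / Control set: low DMSO, high thioflavine S at 110 µM / Times: 1 h reaction at 25 °C, ATP-initiated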
MEKK3 PB1 HTS = modulators of MEKK3-MEK5 PB1 binding, primary screen, biochemical, wildtype MEKK3, multiplex bead flow cytometry, Alexa488-MEK5; Mitogen-activated protein kinase kinase kinase 3 (Homo sapiens), Q99759; binding response (% of control), % at 10 µM; 290,000 compounds, 1.4% hits; bead-based flow cytometry, Alexa488-MEK5 binding to MEKK3; actives lie on both sides; 0 = blocked by unlabeled MEK5, 100 = vehicle; AID 1529, 2009;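 active = binding response more than 3 SD above or below the average of its plate-row segment, actives on both sides; inconclusive = wells at one plate position flagged as instrument error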;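 also: Alexa488 bead fluorescence after subtracting the streptavidin-only scavenger bead signal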
Target sequence (Q99759 whole entry, looked up): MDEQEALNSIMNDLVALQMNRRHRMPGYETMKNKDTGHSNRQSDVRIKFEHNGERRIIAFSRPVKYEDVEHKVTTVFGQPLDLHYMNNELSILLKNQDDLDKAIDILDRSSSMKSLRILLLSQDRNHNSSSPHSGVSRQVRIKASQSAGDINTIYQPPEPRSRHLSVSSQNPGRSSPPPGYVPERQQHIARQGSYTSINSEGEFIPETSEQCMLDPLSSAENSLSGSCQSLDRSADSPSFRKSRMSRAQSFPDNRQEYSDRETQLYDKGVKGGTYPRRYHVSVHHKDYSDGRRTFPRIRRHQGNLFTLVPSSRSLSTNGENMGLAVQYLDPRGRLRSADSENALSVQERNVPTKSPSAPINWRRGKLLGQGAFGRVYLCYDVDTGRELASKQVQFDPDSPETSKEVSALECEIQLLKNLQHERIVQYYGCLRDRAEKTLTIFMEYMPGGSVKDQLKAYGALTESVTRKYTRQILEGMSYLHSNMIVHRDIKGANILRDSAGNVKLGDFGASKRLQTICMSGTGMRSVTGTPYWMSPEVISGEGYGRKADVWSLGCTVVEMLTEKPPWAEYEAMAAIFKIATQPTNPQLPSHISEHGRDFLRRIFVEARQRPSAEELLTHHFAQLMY
Active calls of the source: *; [ ] = remark or other dose.

Screening CCc1ccc2nc3sc(C(=O)N4CCc5ccccc54)c(N)c3cc2c1 returned MEKK2 WT-MEK5 87, T cruzi inh -22, DNA FID counter -8, MEKK2 mut-MEK5 59*, NS3 helicase inh 19 and MEKK3 PB1 HTS 103.
CN(C)CCCSc1nc(-c2ccccc2)nc2c1CCC2 was read as MEKK2 WT-MEK5 115, T cruzi inh 71*, DNA FID counter 6, MEKK2 mut-MEK5 2, NS3 helicase inh -1 and MEKK3 PB1 HTS 122.
Cc1c(C)n(C)c2ccc(C(=O)NCCCN3CCN(c4ccccc4F)CC3)cc12 was read as MEKK2 WT-MEK5 158*, T cruzi inh 22, DNA FID counter 20, MEKK2 mut-MEK5 21, NS3 helicase inh -29 and MEKK3 PB1 HTS 107.
For Cc1cccc(NC(=S)NCc2ccncc2)c1C the results were MEKK2 WT-MEK5 92, T cruzi inh -13, DNA FID counter -2, MEKK2 mut-MEK5 -3, NS3 helicase inh 14 and MEKK3 PB1 HTS 91.
For COc1ccc(CN2C(=O)c3cccnc3C2=O)cc1S(=O)(=O)N1CCOc2ccc(C)cc21 the results were MEKK2 WT-MEK5 105, T cruzi inh -6, DNA FID counter -38, MEKK2 mut-MEK5 -1, NS3 helicase inh -7 and MEKK3 PB1 HTS 100.
COc1ccc(CCNC(=O)CN(c2ccccc2OC)S(=O)(=O)c2ccc(C)cc2)cc1 was read as MEKK2 WT-MEK5 102, T cruzi inh 60*, DNA FID counter -39, MEKK2 mut-MEK5 7, NS3 helicase inh -4 and MEKK3 PB1 HTS 103.
Screening Cc1ccc(C(=O)OCC(=O)NCc2cccs2)cc1S(=O)(=O)N1CCOCC1 returned MEKK2 WT-MEK5 102, T cruzi inh -15, DNA FID counter -12, MEKK2 mut-MEK5 6, NS3 helicase inh 5 and MEKK3 PB1 HTS 106.
Screening CCN(CC)CCN(C(=O)/C=C/c1cccs1)c1nc2ccc(Cl)cc2s1 returned MEKK2 WT-MEK5 156*, T cruzi inh 12, DNA FID counter 28, MEKK2 mut-MEK5 13, NS3 helicase inh -41 and MEKK3 PB1 HTS 103.
O=[N+]([O-])/C=C/c1cn(Cc2ccc(Cl)cc2)c2ccccc12 was read as MEKK2 WT-MEK5 2.0*, T cruzi inh 1, DNA FID counter -4, MEKK2 mut-MEK5 1, NS3 helicase inh 3 and MEKK3 PB1 HTS 99.
For CCOc1ccc(CNCCCSc2ncccn2)cc1 the results were MEKK2 WT-MEK5 118, T cruzi inh 55*, DNA FID counter 2, MEKK2 mut-MEK5 15, NS3 helicase inh -1 and MEKK3 PB1 HTS 103.
For COc1ccc(N2CCc3c(C)nc4c(OC)cc(OC)cc4c32)cc1 the results were MEKK2 WT-MEK5 114, T cruzi inh 73*, DNA FID counter 10, MEKK2 mut-MEK5 8, NS3 helicase inh -21 and MEKK3 PB1 HTS 102.
O=C(O)c1ccc(NC2=C(Cl)C(=O)c3ccccc3C2=O)cc1 was read as MEKK2 WT-MEK5 98, T cruzi inh 55*, DNA FID counter 0, MEKK2 mut-MEK5 -1, NS3 helicase inh 9 and MEKK3 PB1 HTS 101.
For CN(C)CCNC(=O)Cn1c(=O)c2cccn2c2ccc(F)cc21 the results were MEKK2 WT-MEK5 108, T cruzi inh -5, DNA FID counter 2, MEKK2 mut-MEK5 7, NS3 helicase inh -9 and MEKK3 PB1 HTS 108.
Screening O=C(Nc1ccc(Oc2ccc(NC(=O)Nc3ccc([N+](=O)[O-])cc3)cc2)cc1)Nc1ccc([N+](=O)[O-])cc1 returned MEKK2 WT-MEK5 119, T cruzi inh 67*, DNA FID counter 6, MEKK2 mut-MEK5 16, NS3 helicase inh -5 and MEKK3 PB1 HTS 92.
For OCCN1CCN(c2ncnc3c2sc2nc(N4CCOCC4)c4c(c23)CCC4)CC1 the results were MEKK2 WT-MEK5 109, T cruzi inh 60*, DNA FID counter -1, MEKK2 mut-MEK5 9, NS3 helicase inh 3 and MEKK3 PB1 HTS 108.
`O=C(c1ccc(C(=O)N2CCCc3ccccc32)s1)N1CCCc2ccccc21` gave MEKK2 WT-MEK5 94, T cruzi inh 14, DNA FID counter -2, MEKK2 mut-MEK5 -7, NS3 helicase inh -2 and MEKK3 PB1 HTS 96.
`CC12CCC(C(=O)N(CC(O)CN3CCCCC3)C1=O)C2(C)C` (configuration not stated) gave T cruzi inh -5, DNA FID counter -3 and NS3 helicase inh -1.
Screening COc1cccc2[nH]c3c(N4CCC(C)CC4)ncnc3c12 returned MEKK2 WT-MEK5 104, T cruzi inh 48, DNA FID counter 14, MEKK2 mut-MEK5 -7, NS3 helicase inh -8 and MEKK3 PB1 HTS 90.
Screening Cc1ccc2nc(C)cc(C(=O)N3CCCC(CO)(Cc4ccccc4C)C3)c2c1 (configuration not stated) returned MEKK2 WT-MEK5 97, T cruzi inh 29, DNA FID counter -34, MEKK2 mut-MEK5 -2, NS3 helicase inh 10 and MEKK3 PB1 HTS 102.
`CC(C)c1ccc(-c2nc3ccccc3s2)cc1` gave MEKK2 WT-MEK5 -3.0*, T cruzi inh -5, DNA FID counter -2, MEKK2 mut-MEK5 4, NS3 helicase inh -3 and MEKK3 PB1 HTS 104.
For CC(C)CCNC(=O)C(c1ccco1)N(Cc1ccccc1)C(=O)c1snc(C(N)=O)c1N (configuration not stated) the results were MEKK2 WT-MEK5 104, T cruzi inh 14, DNA FID counter -39, MEKK2 mut-MEK5 1, NS3 helicase inh 0 and MEKK3 PB1 HTS 99.
For O=C(Nc1nc(-c2ccc(Cl)s2)cs1)c1cccs1 the results were T cruzi inh 76*, DNA FID counter 3 and NS3 helicase inh 0.
Screening COC1=CC(=Cc2c(N)n3nc(CC(=O)N4CCCCC4)sc3nc2=O)C=C(OC)C1=O returned MEKK2 WT-MEK5 70*[inhibitor], T cruzi inh -8, DNA FID counter -46, MEKK2 mut-MEK5 -14, NS3 helicase inh 15 and MEKK3 PB1 HTS 82*[inhibitor].
COc1ccc(-n2nc([N+](=O)[O-])c(=NCCc3cccc(C)c3)n2O)cc1 was read as MEKK2 WT-MEK5 99, T cruzi inh 63*, DNA FID counter -4, MEKK2 mut-MEK5 0, NS3 helicase inh -1 and MEKK3 PB1 HTS 100.

Source: PubChem BioAssay
